Legend:
[1] = Mole fraction of the IC50 concentration of compound divided by the total lipid concentration (1230 uM) in a chromogenic assay; assay type: functional
Cavia porcellus [2] = species on record: Cavia porcellus; assay: Inhibition Arachidonic acid(AA) induced contraction of GP lung tissue; assay type: functional
Outline: (§1)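 Guinea pig lung pleural strips were contracted with either hnps-PLA2 or arachidonic acid, the latter serving as the control challenge for selectivity. Antagonism is given as KB.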

Cavia porcellus [3] = species on record: Cavia porcellus; assay: Inhibition of Phospholipase A2 induced contraction of GP lung tissue; assay type: functional; outline: as §1
[4] = biological target: T1, Phospholipase A2, membrane associated (Homo sapiens, UniProt P14555); assay: Inhibition of human nonpancreatic secretory Phospholipase A2 through DOC/PC assay
T1 sequence (P14555 whole entry): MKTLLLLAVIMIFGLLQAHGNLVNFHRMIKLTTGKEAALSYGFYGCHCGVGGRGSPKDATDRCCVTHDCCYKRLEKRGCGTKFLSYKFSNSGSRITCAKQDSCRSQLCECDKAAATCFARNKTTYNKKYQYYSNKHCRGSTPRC
Outline: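 hnps-PLA2 (10 ng per tube; 3 nM) was preincubated with test compound in DMSO in pH 8 Tris buffer with 0.2 M NaCl, 2 mM CaCl2 and fatty-acid-free BSA. The substrate was sonicated mixed micelles (final 3 mM deoxycholate/1 mM PC) with [14C]-palmitoyl-oleoyl-PC. Reactions ran 1 h at 40 °C and were stopped with Dole reagent. Released [14C]oleic acid was extracted with heptane/silica and counted. IC50 was calculated against diluent controls.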

[5] = biological target: T1, Phospholipase A2, membrane associated; assay: Inhibition of human nonpancreatic secretory Phospholipase A2 through chromogenic assay
[6] = Mole fraction is the IC50 concentration divided by the total lipid concentration (4000 uM) in DOC/PC assay; assay type: functional
Outline: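 The value is a mole fraction: the DOC/PC assay IC50 (3 nM hnps-PLA2; 3 mM DOC/1 mM [14C]PC micelles; 1 h at 40 °C; released [14C]oleic acid counted) divided by the total lipid concentration of 4000 µM.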

Phospholipase A2 [7] = biological target: T2, Phospholipase A2 (Homo sapiens, UniProt P04054); assay: Compound was evaluated to inhibit human secretory pancreatic Phospholipase A2
Phospholipase A2 [8] = biological target: T2, Phospholipase A2; assay: Compound was tested for inhibition of human secreted pancreatic PLA2
Phospholipase A2 [9] = biological target: T2, Phospholipase A2; assay: Compound was tested for inhibition of human secretory pancreatic Phospholipase A2
[10] = biological target: T3, Phospholipase A2, major isoenzyme (Sus scrofa, UniProt P00592); assay: Compound was tested for inhibition of porcine secretory pancreatic Phospholipase A2
[11] = biological target: T3, Phospholipase A2, major isoenzyme; assay: Compound was tested for inhibition of porcine secretory pancreatic PLA2
[12] = biological target: T3, Phospholipase A2, major isoenzyme; assay: Compound was tested for inhibition of porcine secreted pancreatic PLA2
Phospholipase A2 [13] = biological target: T2, Phospholipase A2; assay: Compound was tested for inhibition of human secretory pancreatic PLA2
[14] = biological target: T1, Phospholipase A2, membrane associated; assay: Compound was evaluated to inhibit human nonpancreatic secretory Phospholipase A2 through chromogenic assay; assay type: functional
Outline: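 Chromogenic hnps-PLA₂ hydrolysis assay with 16 nM enzyme and 1.23 mM (1230 µM) total lipid substrate. IC₅₀ was determined, and the mole-fraction value is the IC₅₀ divided by the total lipid concentration.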

T3 sequence (P00592 whole entry): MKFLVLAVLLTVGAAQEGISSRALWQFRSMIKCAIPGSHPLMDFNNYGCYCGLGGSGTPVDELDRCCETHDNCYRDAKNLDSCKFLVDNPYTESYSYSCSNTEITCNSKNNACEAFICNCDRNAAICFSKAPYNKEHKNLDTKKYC
T2 sequence (P04054 whole entry): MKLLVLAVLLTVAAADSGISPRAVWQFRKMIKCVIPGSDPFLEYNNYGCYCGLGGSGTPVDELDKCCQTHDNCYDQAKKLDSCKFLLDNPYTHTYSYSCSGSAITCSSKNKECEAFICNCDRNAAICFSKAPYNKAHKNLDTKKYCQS

Row | Compound | Mole fraction [1] | ED50 (Cavia porcellus [2]) [nM] | KB (Cavia porcellus [3]) [µM] | IC50 [4] [nM] | IC50 [5] [nM] | Mole fraction [6] | other results
1 | CCc1c(C(=O)C(N)=O)c2cc(OCCCC(=O)O)ccc2n1Cc1ccccc1 | 0.00017 |  |  |  |  |  | 
2 | Cc1c(C(=O)C(N)=O)c2c(OCC(=O)O)cccc2n1Cc1ccc(F)cc1 | 2.5e-05 | >30000 | 0.11 | 74 | 30 | 1.9e-05 | 
3 | Cc1c(C(=O)C(N)=O)c2c(/C=C/C(=O)O)cccc2n1Cc1ccccc1 | 0.036 |  |  |  | 46000 |  | IC50 (Phospholipase A2 [7]): > 100000 nM
4 | CCCCCCCCn1c(C)c(C(=O)C(N)=O)c2c(OCC(=O)O)cccc21 | 6.5e-06 | >30000 | 0.061 | 18 | 8 | 4.5e-06 | IC50 (Phospholipase A2 [8]): 780 nM
5 | NC(=O)C(=O)c1c(C2CC2)n(Cc2ccccc2)c2cccc(OCC(=O)O)c12 | 2.3e-05 |  |  | 41 | 28 | 1e-05 | 
6 | Cc1c(C(=O)C(N)=O)c2c(OCC(=O)O)cccc2n1Cc1ccccc1 | 8.9e-06 | >10000 | 0.14 | 19 | 11 | 4.8e-06 | IC50 (Phospholipase A2 [9]): 761 nM; IC50 [10]: 15 nM
7 | CCc1c(C(=O)C(N)=O)c2c(OCC(=O)O)cccc2n1Cc1ccccc1Cc1ccccc1 | 3.3e-06 |  | 0.052 | 4 | 4 | 1e-06 | IC50 (Phospholipase A2 [9]): 62 nM
8 | CCc1c(C(=O)C(N)=O)c2c(CC(=O)O)cc(C)cc2n1Cc1ccccc1 | 6.5e-06 | 3160 | 0.124 | 8 | 8 | 2e-06 | 
9 | CCc1c(C(=O)C(N)=O)c2c(O[C@@H](C)C(=O)O)cccc2n1Cc1ccccc1 | 0.00011 |  |  |  | 141 |  | 
10 | CCCc1ccc2c(c1OCC(=O)O)c(C(=O)C(N)=O)c(CC)n2Cc1ccccc1 | 0.0017 |  |  |  | 2070 |  | 
11 | CCc1c(C(=O)C(N)=O)c2c(OC(C)C(=O)O)cccc2n1Cc1ccccc1 (centres undefined) | 8.9e-06 | 3160 | 0.21 | 13 | 11 | 3.3e-06 | 
12 | Cc1ccccc1Cn1c(C)c(C(=O)C(N)=O)c2c(OCC(=O)O)cccc21 | 1.3e-05 | >30000 | 0.154 | 45 | 15 | 1.1e-05 | 
13 | NC(=O)C(=O)c1cn(Cc2ccccc2)c2ccc(OCCCC(=O)O)cc12 | 0.048 |  |  |  |  |  | 
14 | Cc1c(C(=O)C(N)=O)c2c(OCC(=O)O)cccc2n1Cc1c(Cl)cccc1Cl | 5e-06 | >30000 | 0.077 | 22 |  | 5.5e-06 | 
15 | Cc1c(C(=O)C(N)=O)c2c(O[C@@H](C)C(=O)O)cccc2n1Cc1ccccc1 | 0.00015 |  |  | 136 | 188 | 3.4e-05 | 
16 | CCc1c(C(=O)C(N)=O)c2c(N(CCC(=O)O)C(C)=O)cccc2n1Cc1ccccc1 |  |  |  |  | > 100000 |  | 
17 | CCc1c(C(=O)C(N)=O)c2c(OCC(=O)O)cccc2n1Cc1ccccc1 [VARESPLADIB] | 7.3e-06 | >30000 | 0.083 |  |  | 1.8e-06 | IC50 (Phospholipase A2 [9]): 228 nM; IC50 [11]: 48 nM
18 | Cc1c(C(=O)C(N)=O)c2c(CCC(=O)O)cccc2n1Cc1ccccc1 | 0.00012 |  | 0.614 |  | 145 |  | IC50 (Phospholipase A2 [7]): > 100000 nM
19 | CCc1c(C(=O)C(N)=O)c2c(OCC(=O)O)cccc2n1Cc1cccc(Cl)c1 | 5.8e-06 | 5000 | 0.11 | 25 | 7 | 6.3e-06 | IC50 [12]: 3 nM; IC50 (Phospholipase A2 [13]): 390 nM
20 | CCc1c(C(=O)C(N)=O)c2c(N(CC(=O)O)C(C)=O)cccc2n1Cc1ccccc1 |  |  |  |  | > 100000 |  | 
21 | Cc1c(C(=O)C(N)=O)c2c(OCC(=O)O)cccc2n1Cc1cccc2ccccc12 | 7.3e-06 | >30000 | 0.128 | 17 | 9 | 4.3e-06 | IC50 (Phospholipase A2 [9]): 1200 nM
22 | NC(=O)C(=O)c1c(C2CC2)n(Cc2ccccc2-c2ccccc2)c2cccc(OCC(=O)O)c12 | 5e-06 | >10000 | 0.075 | 23 | 6 | 5.8e-06 | 

Row | Compound | Mole fraction [1] | ED50 (Cavia porcellus [2]) [nM] | KB (Cavia porcellus [3]) [µM] | IC50 [4] [nM] | IC50 [5] [nM] | Mole fraction [6] | other results
23 | CCc1[nH]c2cccc(OCC(=O)O)c2c1C(=O)C(N)=O | 0.0013 |  | 3.41 |  | 1600 |  | 
24 | CCc1c(C(=O)C(N)=O)c2c(OCC(=O)O)cccc2n1C(=O)c1ccccc1 | 6.6e-05 |  | 0.34 | 39 | 81 | 9.8e-06 | 
25 | Cc1c(C(=O)C(N)=O)c2c(OCC(=O)O)cccc2n1Cc1ccc(-c2ccccc2)cc1 | 3.6e-05 |  |  | 150 | 43 | 3.8e-05 | IC50 (Phospholipase A2 [9]): 1090 nM
26 | COc1ccc2c(c1)c(C(=O)C(N)=O)c(C)n2Cc1ccccc1 | 0.00012 |  |  |  | 2560 |  | 
27 | Cc1c(C(=O)C(N)=O)c2c(OC(C)C(=O)O)cccc2n1Cc1ccccc1 (centres undefined) | 8.1e-06 | >30000 | 0.145 |  | 10 | 2.3e-06 | 
28 | CCCc1c(C(=O)C(N)=O)c2c(OCC(=O)O)cccc2n1Cc1ccccc1-c1ccccc1 | 6.7e-05 |  |  |  |  |  | 
29 | Cc1c(C(=O)C(N)=O)c2c(O[C@H](C)C(=O)O)cccc2n1Cc1ccccc1 | 8.9e-06 |  |  | 6 | 11 | 1.5e-06 | 
30 | CCc1c(C(=O)C(N)=O)c2c(SCC(=O)O)cccc2n1Cc1ccccc1 | 0.00012 |  |  | 210 | 145 | 5.3e-05 | 
31 | CCc1c(C(=O)C(N)=O)c2c(OCC(N)=O)cccc2n1Cc1ccccc1 | 0.0001 |  |  |  | 124 |  | 
32 | C=CCc1ccc2c(c1OCC(=O)O)c(C(=O)C(N)=O)c(CC)n2Cc1ccccc1 | 0.013 |  |  |  | 1620 |  | 
33 | NC(=O)C(=O)c1cn(Cc2ccccc2)c2cccc(OCC(=O)O)c12 | 8e-05 |  |  |  | 96 |  | 
34 | Cc1c(C(=O)C(N)=O)c2c(OCCCC(=O)O)cccc2n1Cc1ccccc1-c1ccccc1 | 0.0002 |  |  |  | 243 |  | 
35 | Cc1c(C(=O)C(N)=O)c2c(OCC(=O)O)cccc2n1Cc1ccccc1-c1ccccc1 | 5e-06 | >10000 | 0.068 | 3 | 6 | 7.5e-07 | IC50 (Phospholipase A2 [9]): 364 nM; IC50 [10]: 97 nM
36 | CCc1c(C(=O)C(N)=O)c2c(OC(C)(C)C(=O)O)cccc2n1Cc1ccccc1 | 2.1e-05 | >30000 | 0.143 | 29 | 25 | 7.3e-06 | 
37 | CCc1c(C(=O)C(N)=O)c2c(OC(CCc3ccccc3)C(=O)O)cccc2n1Cc1ccccc1 (centres undefined) | 3.8e-05 | >30000 | 0.293 | 26 | 46 | 6.5e-06 | 
38 | CCc1c(C(=O)C(N)=O)c2c(NCC(=O)O)cccc2n1Cc1ccccc1 | 0.00081 |  |  |  | 1000 |  | 
39 | CCc1c(C(=O)C(N)=O)c2c(OCC(=O)O)cccc2n1S(=O)(=O)c1ccccc1 | 2.3e-05 |  | 0.316 |  |  |  | IC50 [14]: 28 nM
40 | COc1cccc2c1c(C(=O)C(N)=O)c(C)n2Cc1ccccc1 | 0.00012 |  |  |  | 551 |  | 
41 | Cc1c(C(=O)C(N)=O)c2c(OCC(=O)O)cccc2n1Cc1cccc(-c2ccccc2)c1 | 7.3e-06 |  |  | 8 | 9 | 2e-06 | IC50 (Phospholipase A2 [9]): 570 nM; IC50 [10]: 7 nM
42 | COc1cccc2c1c(CC(N)=O)c(C)n2Cc1ccccc1 | 0.00012 |  |  |  | 1180 |  | 
43 | Cc1c(C(=O)C(N)=O)c2c(OCC(=O)O)cccc2n1Cc1ccccc1Cl | 7.3e-06 | >30000 | 0.1 | 25 | 9 | 6.3e-06 | 
44 | CCc1c(C(=O)C(N)=O)c2c(OCC(=O)O)cccc2n1Cc1ccccc1-c1ccccc1 | 5e-06 | 30000 | 0.057 | 6 | 6 | 1.5e-06 | 

Source: ChEMBL document CHEMBL1129458, “Indole inhibitors of human nonpancreatic secretory phospholipase A2. 3. Indole-3-glyoxamides” (J Med Chem, 1996)
